Experimental data: PubChem BioAssay AID743208 (The Scripps Research Institute Molecular Screening Center, 2013)
Screen size: about 2,100 compounds; about 30 (1%) were called active. Not all results are given here. Unmarked numbers belong to inactive results.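 The calls were made as follows: active = inhibition above about 20% chosen separately for each screening run (limit read from the data); inactive = the rest.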

Each compound was assayed against Disintegrin and metalloproteinase domain-containing protein 10 (Homo sapiens) (UniProt O14672) (assay: blockers of ADAM10 peptide cleavage – biochemical, QFRET, triplicate, confirmation (AID 743208;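 also: 0% = DMSO wells and 100% = marimastat wells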)). Conditions: EDANS fluorescence, at 6.95 µM, active compounds read high.
Sequence of Disintegrin and metalloproteinase domain-containing protein 10 (Homo sapiens) (O14672 214-748 limits assumed): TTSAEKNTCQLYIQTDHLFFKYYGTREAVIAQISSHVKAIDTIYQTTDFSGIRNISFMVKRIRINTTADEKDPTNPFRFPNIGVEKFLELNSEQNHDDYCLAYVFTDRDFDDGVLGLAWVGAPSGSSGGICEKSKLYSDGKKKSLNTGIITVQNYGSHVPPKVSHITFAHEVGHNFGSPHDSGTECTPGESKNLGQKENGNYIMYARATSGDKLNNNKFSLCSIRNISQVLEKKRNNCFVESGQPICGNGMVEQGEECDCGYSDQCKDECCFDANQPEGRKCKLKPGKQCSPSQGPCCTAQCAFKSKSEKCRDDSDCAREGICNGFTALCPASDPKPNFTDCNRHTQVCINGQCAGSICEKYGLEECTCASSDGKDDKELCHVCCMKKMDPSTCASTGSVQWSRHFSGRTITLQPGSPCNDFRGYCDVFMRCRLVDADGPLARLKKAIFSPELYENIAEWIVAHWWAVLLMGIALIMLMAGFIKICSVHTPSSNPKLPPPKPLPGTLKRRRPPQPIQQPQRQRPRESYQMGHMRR
Outline: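 Assay system: human ADAM10 protease with quenched EDANS/DABCYL DM2 peptide / Input: ADAM10 at 20 nM (2X solution) / Dosing: 6.95 µM single dose / Incubation: compound-enzyme preincubation 30 min, then 3 h substrate reaction, both 25 °C / Technique: FRET fluorescence, ex 359 nm, em 460 nm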

SMILES | inhibition
COc1ccc(Cl)cc1NC(=O)CN(C)C(=O)CCCc1c[nH]c2ccccc12 | 3.45%
O=C(NCCc1ccc(Cl)cc1Cl)c1cc([N+](=O)[O-])c[nH]c1=O | 0%
C=CC[C@H](CC(=O)N(CCO)Cc1ccccc1)C(=O)N[C@@H](COC(=O)[C@@H](CC=C)Cc1ccc(F)cc1)Cc1ccccc1 | 8.13%
COc1cc(C2CC(=O)N3CN(Cc4ccccc4)CSC3=C2C#N)ccc1OCc1ccccc1 (stereo unspecified) | 5.28%
CC(N=Cc1nc(-c2ccccc2)oc1O)c1ccccc1 (stereo unspecified) | 2.54%
C=CCC[C@@H](Cc1ccc(F)cc1)C(=O)OC[C@H](Cc1c[nH]c2ccccc12)NC(=O)[C@@H](CC=C)CC(=O)N(CCO)Cc1ccccc1 | 10.1%
COc1ccc(Cl)cc1NC(=O)COC(=O)C(CC(C)C)N1C(=O)C2CC=CCC2C1=O (stereo unspecified) | 2.32%
Cc1cccc(C2c3[nH]c4ccccc4c3CCN2C(=O)c2cc(-c3cccn3C)n[nH]2)n1 (stereo unspecified) | 6.14%
N#Cc1nc(Cc2cccc3ccccc23)oc1NCc1ccc2c(c1)OCO2 | 6.72%
C#CCN(C[C@H]1[C@H](OC(=O)NC2CCCC2)[C@H](OC(=O)NC2CCCC2)C[C@H]2C(=O)N(c3ccccc3)C(=O)[C@@H]12)S(=O)(=O)c1ccc(C)cc1 | 2.92%
Cc1ccc(NS(=O)(=O)c2ccc(C)c(NC(=O)COc3ccc4ccccc4c3)c2)c(C)c1 | 9.74%
O=C(CNC(=O)c1ccc(Cl)cc1Cl)NCC(=O)Nc1ccccc1N1CCOCC1 | 0.46%
CCOc1ccc(Br)cc1S(=O)(=O)Nc1ccc(C(=O)OC(C)C(=O)N(C)c2ccccc2)cc1 (stereo unspecified) | 9.44%
CCC(C(=O)OCC(=O)Nc1ccccc1-c1ccccc1)c1ccccc1 (stereo unspecified) | 2.14%
Cc1csc(NC(=S)Nc2cccc(Cl)c2)n1 | 7.9%
CC(C)Oc1cc(F)ccc1-c1cc(C(=O)Nc2cccc(Cl)c2)[nH]n1 | 9.22%
c1ccc2c(CCN3CCNC[C@H]3Cc3cccc4ccccc34)cccc2c1 | 5.45%
COc1cc(/C=N/O)cc(Br)c1OS(=O)(=O)c1ccc(C)cc1 | 2.32%
O=C1[C@H]2[C@@H](c3ccc(C(F)(F)F)cc3)N[C@]3(CCCN(Cc4ccc(Br)cc4)C3=O)[C@H]2C(=O)N1Cc1ccccc1 | 6.04%
CC(C)(C)c1ccc(C(=O)Nc2cc(Cl)c(Br)cc2C(=O)O)cc1 | 3.89%
CC(C)C(=O)Nc1cccc(NC(=S)NC(=O)C(c2ccccc2)c2ccccc2)c1 | 7.37%
